Measurements published in article PMC6541390 (Biochemistry, 2010).
Several values for one entry are separate records, joined by “and”; a condition that tells them apart may be missing. Equal values may be shown once. Read-outs that look alike come from different tables or passages of the source.

Key:
[1] = target: T1, Escherichia coli biotin synthase (BS) (Escherichia coli, UniProt P12996); assay: Screen for BS inhibition by products and product-related compounds; assay type: biochemical; details: for inhibition of BS in the screen: inhibitor 500 μM alone, AdoMet 100 μM, BS 25 μM, 30 min, 37 °C
T1 sequence (P12996 whole entry): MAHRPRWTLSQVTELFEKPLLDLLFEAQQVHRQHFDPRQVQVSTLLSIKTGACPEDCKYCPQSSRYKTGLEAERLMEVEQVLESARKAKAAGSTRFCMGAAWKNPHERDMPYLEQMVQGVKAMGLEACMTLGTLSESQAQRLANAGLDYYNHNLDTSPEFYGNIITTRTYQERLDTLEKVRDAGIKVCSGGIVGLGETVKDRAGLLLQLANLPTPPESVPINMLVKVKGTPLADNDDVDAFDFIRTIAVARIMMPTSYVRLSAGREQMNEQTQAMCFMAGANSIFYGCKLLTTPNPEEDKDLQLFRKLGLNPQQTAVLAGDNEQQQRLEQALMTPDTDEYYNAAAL
Method in brief: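 Anaerobic: BS (25 μM) in 50 mM Tris-HCl, 100 mM KCl, 5 mM DTT, pH 8.0, reconstituted 5 min with Na2S and FeCl3 (200 μM each). Flavodoxin 25 μM, its NADP+ reductase 4 μM, NADPH 1 mM and DTB 50 μM added for 5 min, then AdoMet 100 μM and candidate (500 μM). 30 min, 37 °C; biotin, dAH, MDTB by HPLC; duplicates averaged, normalised to no-inhibitor sample.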

[2] = target: T1, Escherichia coli biotin synthase (BS); assay type: biochemical; details: for Ki: BS 25 μM, 30 min, 37 °C
[3] = target: T1, Escherichia coli biotin synthase (BS); assay: Equilibrium UV/visible titration of AdoHcy binding to reconstituted BS
[4] = target: T1, Escherichia coli biotin synthase (BS); assay: Titration of BS active sites with AdoHcy in the activity assay; assay type: biochemical; details: extrapolation of the initial linear part of the inhibition curve
[5] = target: T1, Escherichia coli biotin synthase (BS); assay: Effect of MTA nucleosidase on BS activity in the presence of inhibitors; assay type: biochemical
[6] = target: T2, E. coli MTAN (5′-methylthioadenosine/S-adenosyl-L-homocysteine nucleosidase) (Escherichia coli, UniProt P0AF12); details: identical assay conditions; ref Lee et al. (32); cited from earlier work
T2 sequence (P0AF12 whole entry): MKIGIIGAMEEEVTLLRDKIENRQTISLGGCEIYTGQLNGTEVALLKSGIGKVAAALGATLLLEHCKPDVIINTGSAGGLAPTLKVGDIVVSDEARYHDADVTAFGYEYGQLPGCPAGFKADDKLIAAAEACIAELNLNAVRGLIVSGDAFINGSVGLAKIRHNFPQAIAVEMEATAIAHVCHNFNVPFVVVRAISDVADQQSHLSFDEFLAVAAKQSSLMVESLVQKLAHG

[7] = tested on: E. coli cytosine 5-methyltransferase; details: cited from earlier work
[8] = target: rat catechol O-methyltransferase; details: cited from earlier work
PFL activase = PFL activase (Escherichia coli, UniProt P0A9N4); details: at 100 μM AdoMet; cited from earlier work
Sequence of PFL activase (P0A9N4 2-246): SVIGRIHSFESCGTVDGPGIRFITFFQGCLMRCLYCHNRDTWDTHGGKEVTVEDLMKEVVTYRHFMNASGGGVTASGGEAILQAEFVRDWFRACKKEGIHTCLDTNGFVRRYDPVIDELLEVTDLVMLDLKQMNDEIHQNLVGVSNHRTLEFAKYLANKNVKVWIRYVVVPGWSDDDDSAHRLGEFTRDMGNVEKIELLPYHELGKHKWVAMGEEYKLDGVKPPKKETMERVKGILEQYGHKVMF

[9] = target: T1, Escherichia coli biotin synthase (BS); assay: BS activity at varying AdoMet concentration, commercial versus pure AdoMet; assay type: biochemical; details: enzymatically synthesized AdoMet, Michaelis-Menten fit; BS 25 μM
[10] = target: T1, Escherichia coli biotin synthase (BS); details: read-out: Kd AdoMet; cited from earlier work
[11] = cited from earlier work
[12] = target: T2, E. coli MTAN (5′-methylthioadenosine/S-adenosyl-L-homocysteine nucleosidase); assay: MTA/AdoHcy nucleosidase activity assay; assay type: biochemical
BS = details: 30 μM dAH, 90 min assay; cited from earlier work
E. coli BS = E. coli BS (Escherichia coli, UniProt P12996); details: high AdoMet concentration, 3 h at 37 °C; cited from earlier work
Sequence of E. coli BS (P12996 whole entry): as the sequence (P12996 whole entry) above

DNA methyltransferases = details: binding cooperatively with DNA; cited from earlier work
[13] = Ki, inhibitor alone, competitive with AdoMet

5′-methylthioadenosine [MTA]
inhibition of BS in the screen [1]: not an inhibitor

C[S+](CC[C@H](N)C(=O)[O-])C[C@H]1O[C@@H](n2cnc3c(N)ncnc32)[C@H](O)[C@@H]1O (stereo partly drawn) [(R,S)-AdoMet]
decrease of biotin production ([1]; heat-racemized AdoMet, 55 μM (R,S)-AdoMet and 100 μM (S,S)-AdoMet): ~15%

Nc1ncnc2c1ncn2[C@@H]1O[C@H](CSCC[C@H](N)C(=O)O)[C@@H](O)[C@H]1O [AdoHcy, S-adenosyl-L-homocysteine]
Ki ([2]; Ki AdoHcy, fit to eq 1 with a, b, c = 1 and d = 0, AdoMet 100-500 μM): ≤ 0.65 µM and 0.4 to 1.2 µM and < 0.65 µM and 0.65 µM | inhibition of BS in the screen [1]: no detectable biotin produced | level of MDTB intermediate relative to control ([1]; inhibitor 500 μM, 30 min assay): less MDTB than the control sample | Kd [3]: 0.54 ± 0.15 µM | AdoHcy binding sites per BS dimer ([3]; equilibrium titration, BS 50 μM): 1.5 sites per dimer | koff ([3]; read-out: koff, inhibitor dissociation): ≥ 10 s⁻¹ | AdoHcy equivalents (sites) per BS dimer for complete inhibition [4]: 0.85 equiv per dimer | BS activity on addition of MTAN ([5]; MTAN 200 nM): only partially restored | decrease of BS activity ([5]; inhibitor 50 μM (each), without MTAN, BS 25 μM, 37 °C): ~ 95% | kcat [6]: 2.6 s⁻¹ | Ki [7]: 14 µM | Ki [8]: 50 µM | IC50 (PFL activase): ~20 µM

C[S+](CC[C@H](N)C(=O)[O-])C[C@H]1O[C@@H](n2cnc3c(N)ncnc32)[C@H](O)[C@@H]1O (stereo partly drawn) [AdoMet, S-adenosyl-L-methionine]
Vmax [9]: 0.52 µM/min | Kd [10]: 2.3 µM | t½ of spontaneous racemization at the sulfonium center ([11]; 37 °C): 107 h | t½ of spontaneous degradation to MTA ([11]; physiological conditions): 42 h

NC(CCS)C(=O)O (centres unmarked) [Homocysteine]
inhibition of BS in the screen [1]: not an inhibitor

O=C(O)CCCC[C@@H]1SC[C@@H]2NC(=O)N[C@@H]21 [biotin]
inhibition of BS in the screen [1]: neither biotin nor iminobiotin, the guanido analogue of biotin, is a significant inhibitor

C[C@H]1O[C@@H](n2cnc3c(N)ncnc32)[C@H](O)[C@@H]1O [dAH, 5′-deoxyadenosine]
Ki [2, 13]: 20 µM | enhancement of dAH inhibition by cooperative binding with methionine ([2]; excess methionine): 3 fold | inhibition of BS in the screen [1]: inhibitors | concentration of MDTB intermediate relative to the control sample ([1]; inhibitor 500 μM, 30 min assay): 3–4 times | turnover rate (kcat) faster than with AdoHcy [12]: 2 fold | turnover rate (kcat) faster than with MTA [12]: 1.7 fold | weaker affinity (Km) for MTA nucleosidase as compared to MTA [12]: 5.8 fold | kcat ([12]; MTAN 12 nM, 50 mM sodium phosphate pH 7.5): 5.1 s⁻¹ | inhibition of biotin production (BS): ~ 90% | IC50 (E. coli BS): ~400 µM

N=C1N[C@H]2[C@H](CS[C@H]2CCCCC(=O)O)N1 [iminobiotin]
inhibition of BS in the screen [1]: neither biotin nor iminobiotin, the guanido analogue of biotin, is a significant inhibitor

CSCC[C@H](N)C(=O)O [methionine]
Ki [2, 13]: 100 µM | inhibition of BS in the screen [1]: inhibitors

Nc1ncnc2c1ncn2[C@@H]1O[C@H](C[C@@H](N)CC[C@H](N)C(=O)O)[C@@H](O)[C@H]1O [sinefungin]
Ki [2, 13]: 40 to 140 µM and 75 µM | inhibition of BS in the screen [1]: inhibitor with a decrease in activity comparable to that observed for dAH | level of MDTB intermediate relative to control ([1]; inhibitor 500 μM, 30 min assay): less MDTB than the control sample | Ki (DNA methyltransferases): ~0.01 µM
